Experiment [1] relates to SH-SY5Y. Kind of experiment: Antiproliferative activity against human SH-SY5Y cells assessed as cell viability at 40 uM after 48 hrs relative to control. In kind it is functional. To be noted: read-out: Activity. The essentials: (§1)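 Single fixed concentration of 40 µM against HeLa or SH-SY5Y cells; viability given as mean ± S.E.M., n = 8 from two separate experiments.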

Experiment [2] has as its system HeLa. Kind of experiment: Antiproliferative activity against human HeLa cells assessed as cell viability at 40 uM after 48 hrs relative to control. The settings on record: read-out: Activity. The experiment is classed as functional. An outline of the steps:
as §1

Experiment [3] concerns the target T1, Tubulin (Homo sapiens) (UniProt P68371+Q9H4B7+P0DPH7+P68366+Q13509+Q71U36+P04350+Q3ZCM7+P07437+P68363+Q9BQE3+Q6PEY2+Q13885+Q9BVA1+Q9BUF5). Kind of experiment: Inhibition of tubulin (unknown origin) polymerization up to 60 uM. In kind it is protein-complex assay. An outline of the steps:
(§2)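 Cell-free fluorescence-based tubulin polymerization kit; compound tested from 10 µM up to 60 µM.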

Experiment [4] deals with HeLa. The experiment can be described thus: Inhibition of TNFalpha-induced NFkappaB activation assessed as TNFalpha-induced transcription level in human HeLa cells at 30 uM incubated for 6 hrs by luciferase reporter gene assay. In kind it is cell-based. On the set-up: scale not given: the % may be the effect or the level left. The essentials: (§3)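 HeLa NF-κB luciferase reporter: cells plated at 5 × 10³/well; after 8 h, TNFα (20 ng/mL) applied for 6 h with or without compound. Firefly luciferase normalized to pRLTK Renilla by dual-luciferase read-out; n = 6–11 from 3–6 experiments.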
A general note: A reporter such as luciferase makes a cellular process visible.

Experiment [5] has as its target T1, Tubulin (Homo sapiens). The experiment can be described thus: Inhibition of tubulin polymerization in human HeLa cells assessed as increase in soluble fraction incubated for 16 hrs by cellular assay. In kind it is cell-based. The essentials:
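HeLa cells exposed 16 h; proteins extracted in presence of paclitaxel, pelletable and soluble fractions separated and resolved by SDS–PAGE.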

The test system of experiment [6] is SH-SY5Y. Kind of experiment: Antiproliferative activity against human SH-SY5Y cells assessed as cell viability after 48 hrs. The experiment is classed as functional, cell-based.
In experiment [7] the test system is HeLa. The experiment can be described thus: Antiproliferative activity against human HeLa cells assessed as cell viability after 48 hrs. In kind it is functional, cell-based.
The subject of experiment [8] is HeLa. The experiment can be described thus: Cell cycle arrest in human HeLa cells at IC50 to 2 times IC50 after 8 hrs by FACS analysis. In kind it is functional, cell-based. An outline of the steps: (§4)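 HeLa cells seeded at 6 × 10⁵ cells/well, starved overnight, then exposed at IC50, 2× and 3× IC50 for 8 h or 16 h. Cells fixed in 70% EtOH overnight at −20 °C, then RNase-treated (100 µg/mL, 1 h, 37 °C) before cell-cycle phase analysis.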
On the technique in general: A flow cytometer gives signals particle by particle.

In experiment [9] the test system is HeLa. Kind of experiment: Cell cycle arrest in human HeLa cells assessed as accumulation at […] phase at IC50 to 2 times IC50 after 16 hrs by FACS analysis. In kind it is functional, cell-based. The essentials: as §4
Experiment [10] concerns HeLa. Kind of experiment: Potentiation of TNFalpha-induced NFkappaB activation in human HeLa cells at 3 uM incubated for 6 hrs by luciferase reporter gene assay. In kind it is cell-based. An outline of the steps:
as §3

The target in experiment [11] is T1, Tubulin (Homo sapiens). The experiment can be described thus: Inhibition of tubulin (unknown origin) polymerization at 10 uM. The experiment is classed as protein-complex assay. An outline of the steps:
as §2

The source made the active and inactive calls. No cut-off for these calls is given here.

For the molecule `COc1cccc(/C=C/n2cc(/C=C/c3cc(OC)c(OC)c(OC)c3)nn2)c1`, the viability at 40 µM in the experiment with SH-SY5Y [1] is 99.9%; in the experiment with HeLa [2] it was 77.9%. In addition, the outcome on Tubulin (Homo sapiens) [3] was inactive. For the same molecule, the Activity with HeLa [4] was 42.2%. Further, the inhibition entry at Tubulin (Homo sapiens) [5] was “inactive”.
In the case of `COc1cccc(/C=C/n2cc(/C=C/c3ccccc3)nn2)c1`, the figures for the viability at 40 µM in the experiment on SH-SY5Y [1] and in the experiment on HeLa [2] were 107% and 82.1%, respectively. The Activity in the experiment with HeLa [4] is 76.1%.
Regarding `C(=C\c1cn(/C=C/c2ccccc2)nn1)/c1ccccc1`, the viability at 40 µM turned out to be 118% with SH-SY5Y [1] and 70% in the experiment on HeLa [2]. Besides, the Activity with HeLa [4] is 79.9%.
For `COc1cccc(/C=C/c2cn(/C=C/c3ccccc3)nn2)c1`, in that order: 88.7%, 93.9% and 87%.
For `COc1cccc(/C=C/n2cc(/C=C/c3ccc(O)cc3)nn2)c1`, in that order: 68.9%, 41.9% and 94.3%.
For `COc1cc(/C=C/c2cn(/C=C/c3ccccc3)nn2)ccc1O` the same measures were 110%, 79.5% and 138%.
As to `Oc1ccc(/C=C/c2cn(/C=C/c3ccccc3)nn2)cc1`, the viability at 40 µM with SH-SY5Y [1] amounted to 70.6%; in the experiment with HeLa [2], 39.5%. The Activity in the experiment with HeLa [4] is 85.4%.
In general, IC50 refers to the concentration at which inhibition is half-maximal. Take `COc1cccc(/C=C/n2cc(/C=C/c3ccc(O)c(O)c3)nn2)c1`: the viability at 40 µM was 27.7% in the experiment with SH-SY5Y [1] and 16.6% in the experiment with HeLa [2]. The IC50 in the experiment with SH-SY5Y [6] was 17 µM; in the experiment with HeLa [7], 18.7 µM. Also, the Activity in the experiment with HeLa [4] is 97%.
On to `COc1ccc(/C=C/c2cn(/C=C/c3ccc(O)c(OC)c3)nn2)cc1O`, for which the figures for the viability at 40 µM with SH-SY5Y [1] and in the experiment with HeLa [2] were 18.1% and 7.9%, respectively. Besides, the figures for the IC50 with SH-SY5Y [6] and in the experiment with HeLa [7] were 6.9 µM and 11.7 µM, respectively. Further, the outcome at Tubulin (Homo sapiens) [3] and with HeLa [8] was inactive. In the experiment on HeLa [9], the outcome was Active. Also, the Activity in the experiment with HeLa [4] turned out to be 15.3%. In addition, the inhibition entry on Tubulin (Homo sapiens) [5] was “inactive”.
For the molecule `COc1cccc(/C=C/c2cn(/C=C/c3cccc(OC)c3)nn2)c1`, the viability at 40 µM is 71.4% in the experiment on SH-SY5Y [1] and 92.8% in the experiment on HeLa [2]. The Activity with HeLa [4] was 71%.
For `Oc1ccc(/C=C/n2cc(/C=C/c3ccc(O)c(O)c3)nn2)cc1` the same measures were 60.4%, 60.1% and 124%.
For `COc1cc(/C=C/n2cc(/C=C/c3ccc(O)cc3)nn2)ccc1O`, in that order: 50.3%, 83.5% and 73.2%.
For `COc1ccc(/C=C/c2cn(/C=C/c3ccc(O)c(OC)c3)nn2)cc1` the same measures were 50%, 67.9% and 146%.
For the molecule `COc1cc(/C=C/c2cn(/C=C/c3ccc(O)cc3)nn2)ccc1O`, the viability at 40 µM with SH-SY5Y [1] came to 55.4%; with HeLa [2], 56.8%. The Activity in the experiment on HeLa [4] worked out at 96%.
Consider `COc1cccc(/C=C/c2cn(/C=C/c3ccc(O)c(OC)c3)nn2)c1` (mixture of isomers), for which the viability at 40 µM in the experiment on SH-SY5Y [1] came to 65.3%; in the experiment with HeLa [2] it was 38.7%. Besides, in the experiment on HeLa [4], the Activity worked out at 88.9%.
In the case of `COc1cccc(/C=C/c2cn(/C=C/c3ccc(O)cc3)nn2)c1`, the viability at 40 µM in the experiment on SH-SY5Y [1] amounted to 37.9%; in the experiment on HeLa [2] it was 30.4%. Besides, the IC50 in the experiment with SH-SY5Y [6] turned out to be 9 µM; with HeLa [7] it was 17.2 µM. The Activity in the experiment on HeLa [4] was found to be 61.5%.
For the molecule `COc1cc(/C=C/c2cn(/C=C/c3ccc(O)c(OC)c3)nn2)ccc1O`, the viability at 40 µM was found to be 36.1% in the experiment on SH-SY5Y [1] and 50.5% in the experiment on HeLa [2]. Further, the IC50 turned out to be 17.8 µM with SH-SY5Y [6] and 36.4 µM with HeLa [7]. Moreover, at Tubulin (Homo sapiens) [3], the result was inactive. Further, the Activity with HeLa [4] stood at 48%. In the experiment with HeLa [10], the fold change (FC) is 2. For the same molecule, the inhibition entry at Tubulin (Homo sapiens) [5] is “inactive”.
As to `Oc1ccc(/C=C/c2cn(/C=C/c3ccccc3)nn2)cc1O`, the viability at 40 µM stood at 40.1% in the experiment with SH-SY5Y [1] and 18.4% in the experiment with HeLa [2]. Further, the Activity in the experiment with HeLa [4] was 167%.
Consider `COc1ccc(/C=C/c2cn(/C=C/c3ccc(O)cc3)nn2)cc1`, for which the results for the viability at 40 µM in the experiment with SH-SY5Y [1] and with HeLa [2] were 25.7% and 66.3%, respectively. The IC50 turned out to be 11.3 µM in the experiment with SH-SY5Y [6] and 34 µM in the experiment with HeLa [7]. In addition, in the experiment with HeLa [4], the Activity stood at 131%.
Turning to `COc1cc(/C=C/C(=O)CC(=O)/C=C/c2ccc(O)c(OC)c2)ccc1O` [CURCUMIN], the viability at 40 µM worked out at 22.6% with SH-SY5Y [1] and 42.5% with HeLa [2]. Besides, the IC50 with SH-SY5Y [6] turned out to be 16.1 µM; with HeLa [7], 21.8 µM. The result on Tubulin (Homo sapiens) [11] and in the experiment on HeLa [8] was inactive. Besides, at Tubulin (Homo sapiens) [3], the inhibition result is “Active”. Also, the result with HeLa [9] was Active. Further, the Activity with HeLa [4] worked out at 60.5%. Besides, the inhibition entry on Tubulin (Homo sapiens) [5] is “inactive”.
With `COc1cccc(/C=C/n2cc(/C=C/c3ccc(O)c(OC)c3)nn2)c1`, the values for the viability at 40 µM with SH-SY5Y [1] and with HeLa [2] were 66.3% and 66.9%, respectively. Besides, the Activity with HeLa [4] was determined as 57%.
For `COc1cc(/C=C/n2cc(/C=C/c3ccccc3)nn2)ccc1O` the same measures were 86.7%, 84.3% and 144%.
For `COc1ccc(/C=C/c2cn(/C=C/c3ccccc3)nn2)cc1` the same measures were 126%, 69.2% and 74.5%.
As to `COc1cc(/C=C/c2cn(/C=C/c3ccc(O)cc3)nn2)cc(OC)c1OC`, the results for the viability at 40 µM in the experiment on SH-SY5Y [1] and in the experiment with HeLa [2] were 21.3% and 19.2%, respectively. Also, the concentration for half-maximal inhibition (IC50) was 1.7 µM in the experiment with SH-SY5Y [6] and 1.5 µM in the experiment on HeLa [7]. The outcome on Tubulin (Homo sapiens) [3] and in the experiment on HeLa [8] was inactive. In addition, the result with HeLa [9] was Active. The Activity in the experiment with HeLa [4] amounted to 14.6%. In addition, the inhibition entry at Tubulin (Homo sapiens) [5] was “inactive”.
On to `Oc1ccc(/C=C/n2cc(/C=C/c3ccccc3)nn2)cc1`, for which the viability at 40 µM in the experiment on SH-SY5Y [1] was 48%; with HeLa [2], 50.7%. In the experiment with HeLa [4], the Activity worked out at 88.9%.
`Oc1ccc(/C=C/c2cn(/C=C/c3ccc(O)cc3)nn2)cc1`: the viability at 40 µM in the experiment on SH-SY5Y [1] was 49.6%; with HeLa [2], 55.3%. For the same molecule, the Activity in the experiment with HeLa [4] is 112%.
For `COc1ccc(/C=C/c2cn(/C=C/c3cccc(OC)c3)nn2)cc1`, the viability at 40 µM was determined as 52% in the experiment on SH-SY5Y [1] and 55.1% in the experiment with HeLa [2]. Also, the Activity in the experiment with HeLa [4] is 81.3%.
Turning to `COc1cc(/C=C/n2cc(/C=C/c3cc(OC)c(OC)c(OC)c3)nn2)ccc1O`, the viability at 40 µM in the experiment with SH-SY5Y [1] is 23.5%; in the experiment on HeLa [2] it was 23%. Moreover, the values for the IC50 with SH-SY5Y [6] and in the experiment with HeLa [7] were 7.8 µM and 13.6 µM, respectively. The outcome on Tubulin (Homo sapiens) [3] and with HeLa [8] was inactive. The outcome in the experiment on HeLa [9] was Active. In the experiment with HeLa [4], the Activity came out at 27.5%. At Tubulin (Homo sapiens) [5], the inhibition result was “inactive”.
As to `COc1cc(/C=C/c2cn(/C=C/c3ccccc3)nn2)cc(OC)c1OC`, the figures for the viability at 40 µM with SH-SY5Y [1] and with HeLa [2] were 69.2% and 52.1%, respectively. For the same molecule, the Activity with HeLa [4] is 65.3%.

The values are drawn from ChEMBL document CHEMBL3739312, “Triazole-curcuminoids: A new class of derivatives for 'tuning' curcumin bioactivities?” (Bioorg Med Chem, 2016).
